Consider 31 compounds from ChEMBL document CHEMBL1154931, “Exploration of a new series of PAR1 antagonists” (Bioorg Med Chem Lett, 2010).

Molecules are shown by their SMILES. Activity calls are given as the source filed them. No cut-off for these calls is given here.

Assay [1] has as its target T1, Proteinase-activated receptor 1 (Homo sapiens) (UniProt P25116).
T1 sequence (whole entry): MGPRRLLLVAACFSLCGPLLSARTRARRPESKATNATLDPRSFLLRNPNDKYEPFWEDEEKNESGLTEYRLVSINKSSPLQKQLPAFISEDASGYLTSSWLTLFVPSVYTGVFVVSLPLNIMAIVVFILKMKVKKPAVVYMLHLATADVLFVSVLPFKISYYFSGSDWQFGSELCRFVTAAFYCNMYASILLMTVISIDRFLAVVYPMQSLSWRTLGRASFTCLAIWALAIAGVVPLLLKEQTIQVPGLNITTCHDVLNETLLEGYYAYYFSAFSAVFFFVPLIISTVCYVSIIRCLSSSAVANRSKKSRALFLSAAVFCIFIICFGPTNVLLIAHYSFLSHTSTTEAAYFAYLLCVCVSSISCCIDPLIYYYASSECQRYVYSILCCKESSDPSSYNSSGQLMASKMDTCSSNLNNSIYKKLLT
Kind of assay: Antagonist activity at PAR1 expressed in CHO cells assessed as inhibition of SFLLR-NH2-induced calcium release at 10 uM by FLIPR assay. The assay is classed as functional, cell-based. In short, it runs like this: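 Calcium release triggered by 1 µM SFLLR-NH₂; test compound at 10 µM, read as % inhibition of the agonist response. Values are mean SEM of at least two independent determinations, each run in triplicate.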

Assay [2] can be described thus: Antiaggregatory activity in human platelets assessed as inhibition of SFLLR-induced aggregation. Format: functional, Platelet.
The next assay has as its system Rattus norvegicus. Description: Antithrombotic activity in rat assessed as increase in occlusion time of arteriovenous shunt at 1.25 mg/kg, iv. The assay is classed as functional. The method, boiled down: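 Arteriovenous extracorporeal shunt in anesthetized rats, compound dosed at 1.25 mg/kg. Read-out is % increase of occlusion time.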
In assay [3] the target is T2, Proteinase-activated receptor 1 (Homo sapiens, UniProt P25116).
T2 sequence (P25116 whole entry): T1 sequence (whole entry)
Description: (§1) Antagonist activity at PAR1 expressed in CHO cells assessed as inhibition of SFLLR-NH2-induced calcium release by FLIPR assay. Format: functional, cell-based. The following applies: read-out: pA2 (converted). The method, boiled down: (§2)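 Concentration-response study in the same calcium-release screen, with release induced by 1 µM SFLLR-NH₂. Used to separate partial from fully competitive antagonists; pA₂ was derived for full antagonists only.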

Assay [4] has as its target T1, Proteinase-activated receptor 1 (Homo sapiens). The assay is described as §1. Format: functional, cell-based. In short, it runs like this:
as §2

For orientation: inhibition means the change of the read-out against control, counted positive when it falls. In the case of `O=c1c(/C=C/c2ccccc2Cl)c(N2CCN(CC3CCCCC3)CC2)c1=O`, in assay [1], the inhibition worked out at 41%. Still for that read-out and setting: the value for `O=C(/C=C/c1ccccc1Cl)c1ccc(NC2CCCC2)nc1` was 11%.

As to `Cc1cccc(-c2ccc(C(=O)/C=C/c3c(F)cccc3F)nc2)c1C`, in assay [1], the inhibition came to 40%. Still for that read-out and setting: the value for `O=C(C1=Cc2ccccc2OC1)N1CCN(Cc2ccc(F)cc2)CC1` was 16%.

As usually defined, the pKb is the negative decadic logarithm of the Kb, by convention in mol/L. With `N#Cc1ccccc1/C=C\C(=O)N1CCC(N(Cc2ccc(F)cc2)Cc2ccccn2)C(F)C1` (stereo not drawn), the pKb in assay [2] is recorded as 5.68. Moreover, the inhibition in assay [1] came to 68%. Besides, in the assay on Rattus norvegicus, the Activity is recorded as 53%. For the same compound, the Kb in assay [3] was 589 nM.

In the case of `O=C(/C=C\c1ccccc1Cl)N1CCC(N(Cc2ccc(F)cc2)Cc2ccccn2)C(F)C1` (stereo not drawn), the inhibition in assay [1] was determined as 23%. With `N#Cc1ccccc1/C=C/C(=O)c1ccc(N2CC=CC2)cn1`, the inhibition in assay [1] turned out to be 52%. Regarding `O=C(/C=C/c1ccccc1Cl)N1CCN(Cc2ccc(F)cc2)CC1`, in assay [2], the pKb stood at 5.52. The inhibition in assay [1] stood at 93%. Further, the Activity in the assay on Rattus norvegicus worked out at 28%. For the same compound, the Kb in assay [3] is 380 nM. The matching figures for `N#Cc1ccccc1/C=C/C(=O)c1ccc(NC2CCCC2)nc1`: 5.05, 84%, 28% and 933 nM. For the compound `N#Cc1ccccc1/C=C/C(=O)N1CCC(N(Cc2ccc(F)cc2)Cc2ccccn2)C(F)C1` (stereo not drawn), the inhibition in assay [1] was 33%. For the compound `N#Cc1ccccc1/C=C/c1c(N2CCN(Cc3ccsc3)CC2)c(=O)c1=O`, in assay [2], the pKb is reported as 4. The inhibition in assay [1] is 97%. Moreover, the Kb in assay [3] was 389 nM. `O=C(c1cc2ccccc2[nH]1)N1CCN(Cc2ccccc2)CC1`: the inhibition in assay [1] is 2%. In the case of `O=c1c(/C=C/c2ccccc2Cl)c(N2CCN(Cc3ccc(F)cc3)CC2)c1=O`, the inhibition in assay [1] turned out to be 23%. On the same count and under the same terms, the value for `O=C(/C=C/c1c(F)cccc1F)c1ccc(N2CCCC2)nc1` was 20%; that for `Cn1c(C(=O)N2CCN(Cc3ccccc3)CC2)cc2ccccc21` was 11%.

Take `O=C(/C=C/c1ccccc1Cl)c1ccc(NC2CCCCC2)nc1`: the inhibition in assay [1] turned out to be 97%. Moreover, in assay [4], the pA2 entry is “Active”.

With `O=C(/C=C/c1c(F)cccc1F)c1ccc(N2CC=CC2)cn1`, the inhibition in assay [1] came out at 60%. In the case of `O=C(c1cc2ccccc2o1)N1CCN(Cc2ccccc2)CC1`, in assay [1], the inhibition is 1%. Same read-out and setting: with `O=c1c(/C=C/c2ccccc2Cl)c(N2CCN(Cc3ccsc3)CC2)c1=O` the figure was 27%; with `N#Cc1ccccc1/C=C\C(=O)N1CCC(NCc2ccc(F)cc2)C(F)C1` (stereo not drawn), 40%. Take `Cc1cccc(-c2ccc(C(=O)/C=C/c3ccccc3Cl)cn2)c1C`: in assay [1], the inhibition was determined as 32%. Still for that read-out and setting: with `Cc1cccc(-c2ccc(C(=O)/C=C/c3c(F)cccc3F)cn2)c1C` the figure was 74%; with `O=C(c1cc2c(F)cccc2s1)N1CCN(Cc2ccccc2)CC1`, 4%. For the compound `O=C(/C=C\c1c(F)cccc1F)N1CCC(NCc2ccc(F)cc2)C(F)C1` (stereo not drawn), the inhibition in assay [1] came to 25%.

On to `O=c1c(/C=C/c2ccccc2Cl)c(N2CCN(Cc3ccccc3)CC2)c1=O`, for which the inhibition in assay [1] stood at 85%. Moreover, the pA2 result in assay [4] is “Active”. For the compound `O=C(/C=C\c1ccccc1Cl)N1CCC(Nc2ccc(F)cc2)C(F)C1` (stereo not drawn), in assay [2], the pKb worked out at 4. Moreover, in assay [1], the inhibition was 85%. Further, the Kb in assay [3] was 389 nM.

Take `N#Cc1ccccc1/C=C/C(=O)c1ccc(NC2CCCCC2)nc1`: the inhibition in assay [1] was determined as 53%. The same measure, in the same setting: with `O=C(/C=C/c1c(F)cccc1F)N1CCC(NCc2ccc(F)cc2)CC1` the figure was 0%. The same measure, in the same setting: the value for `O=C(/C=C/c1ccccc1Cl)c1ccc(N2CC=CC2)cn1` was 13%; that for `O=C(/C=C/c1c(F)cccc1F)c1ccc(NC2CCCCC2)nc1` was 41%. For the compound `N#Cc1ccccc1/C=C/c1c(N2CCN(CC3CCCCC3)CC2)c(=O)c1=O`, the pKb in assay [2] came out at 4. For the same compound, the inhibition in assay [1] came out at 84%. Moreover, in assay [3], the Kb was 427 nM.
